Data taken from article PMC3966491 (Chemical biology & drug design, 2013).

Key:
AKT1 (PKB alpha) = AKT1 (PKB alpha) (Homo sapiens, UniProt P31749); assay: AKT1 in vitro kinase assay; format: biochemical
Summary of the method: (§1)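 Z′-LYTE assay. Enzyme per 10 μL reaction: AKT1 0.34–7.65 ng, AKT2 1–40 ng, or AKT3 0.56–8.3 ng. Reaction contained 2 μM Ser/Thr 06 peptide, ATP at Km, 50 mM HEPES pH 7.5, 0.01% BRIJ-35, 10 mM MgCl2 and 1 mM EGTA. After 1 h, Development Reagent A (1:2048) protease cleaved non-phosphorylated peptide. Read-out was the coumarin 445 nm/fluorescein 520 nm emission ratio; curves were fitted.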

AKT2 (PKB beta) = AKT2 (PKB beta) (Homo sapiens, UniProt P31751); assay: AKT2 in vitro kinase assay; format: biochemical
Summary of the method: as §1

AKT3 (PKB gamma) = AKT3 (PKB gamma) (Homo sapiens, UniProt Q9Y243); assay: AKT3 in vitro kinase assay; format: biochemical
Summary of the method: as §1

CHUK (IKK alpha) = biological target: T1, CHUK (IKK alpha) (Homo sapiens, UniProt O15111); assay: IKKα; format: biochemical; details: for IKKα in vitro kinase inhibition (in words): stated for IKKs
T1 sequence (O15111 1-745): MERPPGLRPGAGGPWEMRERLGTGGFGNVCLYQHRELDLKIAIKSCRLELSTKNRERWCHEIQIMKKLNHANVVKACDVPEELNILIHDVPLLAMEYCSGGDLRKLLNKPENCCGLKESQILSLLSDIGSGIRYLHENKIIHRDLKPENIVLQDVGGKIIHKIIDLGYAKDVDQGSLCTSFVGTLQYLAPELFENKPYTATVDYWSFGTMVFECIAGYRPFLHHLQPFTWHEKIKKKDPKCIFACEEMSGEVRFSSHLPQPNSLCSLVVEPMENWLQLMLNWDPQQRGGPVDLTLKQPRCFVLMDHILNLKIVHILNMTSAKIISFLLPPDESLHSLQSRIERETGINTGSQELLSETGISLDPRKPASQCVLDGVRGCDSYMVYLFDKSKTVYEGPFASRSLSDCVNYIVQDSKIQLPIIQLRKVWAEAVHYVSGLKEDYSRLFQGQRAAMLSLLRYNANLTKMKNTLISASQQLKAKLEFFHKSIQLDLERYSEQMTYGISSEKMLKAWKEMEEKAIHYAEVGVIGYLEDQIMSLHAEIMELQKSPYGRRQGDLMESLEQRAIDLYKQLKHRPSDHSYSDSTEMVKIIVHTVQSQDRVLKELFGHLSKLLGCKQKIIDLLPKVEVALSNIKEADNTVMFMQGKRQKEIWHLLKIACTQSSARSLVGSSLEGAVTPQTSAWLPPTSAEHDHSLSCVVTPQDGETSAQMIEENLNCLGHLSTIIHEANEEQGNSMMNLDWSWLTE
Summary of the method: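 ADAPTA ADP-detection format. Detection mix added EDTA (stop), europium-labelled anti-ADP antibody and Alexa Fluor 647 ADP tracer; ADP formation was taken from the emission ratio. Where noted, IC50 was predicted from % inhibition at 1 μM test compound, mean of two experiments.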

IKBKB (IKK beta) = biological target: T2, IKBKB (IKK beta) (Homo sapiens, UniProt O14920); assay: IKKβ; format: biochemical; details: for IKKβ in vitro kinase inhibition (in words): stated for IKKs
T2 sequence (O14920 1-756): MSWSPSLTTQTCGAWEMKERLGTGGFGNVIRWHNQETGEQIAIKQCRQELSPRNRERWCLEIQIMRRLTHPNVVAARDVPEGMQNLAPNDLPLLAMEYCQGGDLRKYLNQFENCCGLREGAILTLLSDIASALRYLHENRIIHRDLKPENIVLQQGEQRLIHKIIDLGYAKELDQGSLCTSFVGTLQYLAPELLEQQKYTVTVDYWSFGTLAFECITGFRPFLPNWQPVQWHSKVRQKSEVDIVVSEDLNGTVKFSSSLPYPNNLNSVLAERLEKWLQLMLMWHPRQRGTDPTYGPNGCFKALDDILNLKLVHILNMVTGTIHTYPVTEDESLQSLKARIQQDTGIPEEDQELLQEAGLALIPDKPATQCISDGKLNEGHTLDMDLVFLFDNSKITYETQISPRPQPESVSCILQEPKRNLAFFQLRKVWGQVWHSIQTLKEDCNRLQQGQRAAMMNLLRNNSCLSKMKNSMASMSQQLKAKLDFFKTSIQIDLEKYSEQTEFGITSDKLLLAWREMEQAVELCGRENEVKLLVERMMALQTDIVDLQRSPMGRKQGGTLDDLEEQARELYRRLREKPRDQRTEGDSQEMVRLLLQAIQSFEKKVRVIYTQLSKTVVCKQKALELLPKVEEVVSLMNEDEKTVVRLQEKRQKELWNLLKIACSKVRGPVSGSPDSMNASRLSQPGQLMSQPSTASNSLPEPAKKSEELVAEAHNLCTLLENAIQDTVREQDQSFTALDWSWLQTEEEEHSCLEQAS
Summary of the method: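 Z′-LYTE format. Development used Reagent B (1:64) protease; read-out was the coumarin 445 nm/fluorescein 520 nm emission ratio. Where noted, IC50 was predicted from % inhibition at 10 μM test compound, mean of two experiments.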

[1] = in vitro plasma stability; format: in vitro ADME
[2] = in vitro microsomal stability; format: in vitro ADME
[3] = tested on: 21 protein kinases including SPHK1, SPHK2, FES and AURKB; assay: in vitro selectivity against 21 protein kinases; format: biochemical; details: 21 protein kinases previously inhibited by compound 1
[4] = tested on: AKT levels and phosphorylation of its substrate PRAS40; assay: Western blot of AKT pathway in melanoma UACC903 cells; format: cell-based, human; details: 4 hours
[5] = tested on: phosphorylation of IKK Ser176/180 and total IκB levels; assay: Western blot of NF-κB pathway in TNF-α stimulated UACC903 cells; format: cell-based, human; details: 10 μM, 1 hour prior to TNF-α stimulation (20 ng/ml)
[6] = tested on: Human UACC903 melanoma cells xenograft; assay: in vivo melanoma xenograft study; details: oral gavage twice a week, 10 mg/kg and 25 mg/kg, single agent, nude mice
[7] = tested on: UACC903 xenograft tumor sections; assay: TUNEL and IκB immunohistochemistry of xenograft tumor sections; format: in vivo, nude mice; details: tumors from treated mice vs vehicle, after 28 days
Summary of the method: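 Female nude mice (6–7 weeks) received 1×10^6 UACC903 cells in PBS subcutaneously in the flank. After 4 weeks, tumours were fixed, paraffin-sectioned, immunostained (DAB, haematoxylin) or TUNEL-stained, then scanned. Scores: TUNEL-positive nuclei/area and IκB immunoscore/area; error bars SEM.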

AKT1 (PKB alpha), sequence (P31749 whole entry): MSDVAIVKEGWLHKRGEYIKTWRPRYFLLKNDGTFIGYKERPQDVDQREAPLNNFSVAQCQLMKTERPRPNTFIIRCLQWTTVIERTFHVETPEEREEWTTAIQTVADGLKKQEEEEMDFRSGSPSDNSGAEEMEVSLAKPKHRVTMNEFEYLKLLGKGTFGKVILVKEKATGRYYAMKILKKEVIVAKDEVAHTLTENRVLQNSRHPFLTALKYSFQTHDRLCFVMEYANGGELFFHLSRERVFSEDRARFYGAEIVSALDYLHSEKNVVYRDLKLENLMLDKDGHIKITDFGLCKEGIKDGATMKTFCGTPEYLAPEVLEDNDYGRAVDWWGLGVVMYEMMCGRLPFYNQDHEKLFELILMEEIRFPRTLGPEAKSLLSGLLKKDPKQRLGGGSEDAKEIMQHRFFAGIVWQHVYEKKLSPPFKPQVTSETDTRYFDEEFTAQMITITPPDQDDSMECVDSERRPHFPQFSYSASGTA
AKT2 (PKB beta), sequence (P31751 whole entry): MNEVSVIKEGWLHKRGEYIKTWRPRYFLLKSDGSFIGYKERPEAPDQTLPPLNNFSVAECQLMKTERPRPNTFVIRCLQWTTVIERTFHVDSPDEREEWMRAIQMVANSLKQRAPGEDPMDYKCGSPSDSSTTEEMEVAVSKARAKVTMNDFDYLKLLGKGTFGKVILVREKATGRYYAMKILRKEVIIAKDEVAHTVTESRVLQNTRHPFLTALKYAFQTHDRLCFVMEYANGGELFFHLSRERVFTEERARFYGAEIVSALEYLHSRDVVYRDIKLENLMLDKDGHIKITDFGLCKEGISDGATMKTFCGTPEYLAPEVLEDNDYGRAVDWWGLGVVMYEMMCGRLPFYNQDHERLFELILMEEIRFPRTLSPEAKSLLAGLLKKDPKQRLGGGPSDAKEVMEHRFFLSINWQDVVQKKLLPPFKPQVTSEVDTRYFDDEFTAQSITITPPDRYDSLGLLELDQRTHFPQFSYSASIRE
AKT3 (PKB gamma), sequence (Q9Y243 whole entry): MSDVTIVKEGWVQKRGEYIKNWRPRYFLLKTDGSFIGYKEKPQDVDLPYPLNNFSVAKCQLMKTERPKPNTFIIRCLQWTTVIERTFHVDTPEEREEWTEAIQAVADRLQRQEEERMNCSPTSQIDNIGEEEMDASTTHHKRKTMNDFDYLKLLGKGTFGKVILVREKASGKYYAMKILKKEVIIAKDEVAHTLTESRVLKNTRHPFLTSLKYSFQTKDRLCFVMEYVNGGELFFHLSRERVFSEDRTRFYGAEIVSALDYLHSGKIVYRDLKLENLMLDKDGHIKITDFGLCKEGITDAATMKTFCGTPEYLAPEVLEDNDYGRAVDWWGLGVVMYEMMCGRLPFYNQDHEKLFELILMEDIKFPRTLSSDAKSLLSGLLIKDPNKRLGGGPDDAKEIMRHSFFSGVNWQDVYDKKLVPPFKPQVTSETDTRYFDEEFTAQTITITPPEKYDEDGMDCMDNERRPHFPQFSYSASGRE

Row | IC50 (AKT1 (PKB alpha)) [µM] | IC50 (AKT2 (PKB beta)) [µM] | IC50 (AKT3 (PKB gamma)) [µM] | IC50 (CHUK (IKK alpha)) [µM] | IC50 (IKBKB (IKK beta)) [µM] | SMILES | also measured
1 | 6.22 | 4.24 | 10.9 | 3.85 | 2.3 | O=C(/C=C/c1nc2ccccc2[nH]1)c1c(O)nc2ccc(Cl)cc2c1-c1ccccc1 [compound 1, (E)-3-(3-(1H-benzo[d]imidazol-2-yl)acryloyl)-6-chloro-4-phenylquinolin-2(1H)-one] | plasma stability [1]: favorable; microsomal stability [2]: favorable
2 | 43.3 | 5 | 8.4 | 8.03 | 9.6 | Cc1ccc2[nH]c(/C=C/C(=O)c3c(-c4ccccc4)c4cc(Cl)ccc4[nH]c3=O)nc2c1 [compound 40, (E)-6-chloro-3-(3-(5-methyl-1H-benzo[d]imidazol-2-yl)acryloyl)-4-phenylquinolin-2(1H)-one] | –
3 | 4.48 | 1.72 | 8.85 | 6.02 | 5.6 | O=C(/C=C/c1nc2ccccc2[nH]1)c1c(-c2ccccc2)c2cc(Br)ccc2[nH]c1=O [compound 44, (E)-3-(3-(1H-benzo[d]imidazol-2-yl)acryloyl)-6-bromo-4-phenylquinolin-2(1H)-one] | –
4 | 6.26 | – | 5.53 | 29.1 | 7.9 | Cc1ccc2[nH]c(=O)c(C(=O)/C=C/c3nc4ccccc4[nH]3)c(-c3ccccc3)c2c1 [compound 45, (E)-3-(3-(1H-benzo[d]imidazol-2-yl)acryloyl)-6-methyl-4-phenylquinolin-2(1H)-one] | –
5 | 15.9 | – | – | 13.1 | 16 | O=C(/C=C/c1nc2cc(F)c(F)cc2[nH]1)c1c(-c2ccc(F)cc2)c2cc(F)ccc2[nH]c1=O [compound 48, (E)-3-(3-(5,6-difluoro-1H-benzo[d]imidazol-2-yl)acryloyl)-6-fluoro-4-(4-fluorophenyl)quinolin-2(1H)-one] | –
6 | 30.4 | – | – | 7.12 | 15.4 | O=C(/C=C/c1nc2cc(F)c(F)cc2[nH]1)c1c(-c2ccc(F)cc2)c2cc(Cl)ccc2[nH]c1=O [compound 49, (E)-6-chloro-3-(3-(5,6-difluoro-1H-benzo[d]imidazol-2-yl)acryloyl)-4-(4-fluorophenyl)quinolin-2(1H)-one] | –
7 | 44.5 | – | – | 7.2 | 16.4 | O=C(/C=C/c1nc2cc(F)c(F)cc2[nH]1)c1c(-c2ccc(F)c(F)c2)c2cc(F)ccc2[nH]c1=O [compound 54, (E)-3-(3-(5,6-difluoro-1H-benzo[d]imidazol-2-yl)acryloyl)-4-(3,4-difluorophenyl)-6-fluoroquinolin-2(1H)-one] | –
8 | > 50 | – | – | 12.1 | 17.8 | O=C(/C=C/c1nc2cc(F)c(F)cc2[nH]1)c1c(-c2ccc(F)c(F)c2)c2cc(Cl)ccc2[nH]c1=O [compound 55, (E)-6-chloro-3-(3-(5,6-difluoro-1H-benzo[d]imidazol-2-yl)acryloyl)-4-(3,4-difluorophenyl)quinolin-2(1H)-one] | –
9 | – | – | – | – | – | O=C(NCc1nc2ccccc2[nH]1)c1c(-c2ccccc2)c2cc(Cl)ccc2[nH]c1=O [compound 58, N-((1H-benzo[d]imidazol-2-yl)methyl)-6-chloro-2-oxo-4-phenyl-1,2-dihydroquinoline-3-carboxamide] | AKT1 in vitro inhibition (in words) (AKT1 (PKB alpha)): completely inactive; IKKα in vitro kinase inhibition (in words) (CHUK (IKK alpha)): completely inactive; IKKβ in vitro kinase inhibition (in words) (IKBKB (IKK beta)): completely inactive
10 | – | – | – | – | – | O=C(CCc1nc2ccccc2[nH]1)c1c(-c2ccccc2)c2cc(Cl)ccc2[nH]c1=O [compound 59, 3-(3-(1H-benzo[d]imidazol-2-yl)propanoyl)-6-chloro-4-phenylquinolin-2(1H)-one] | AKT1 in vitro inhibition (in words) (AKT1 (PKB alpha)): completely inactive; IKKα in vitro kinase inhibition (in words) (CHUK (IKK alpha)): completely inactive; IKKβ in vitro kinase inhibition (in words) (IKBKB (IKK beta)): completely inactive

Row | SMILES | IC50 (AKT1 (PKB alpha)) [µM] | IC50 (AKT2 (PKB beta)) [µM] | IC50 (AKT3 (PKB gamma)) [µM] | IC50 (CHUK (IKK alpha)) [µM] | IC50 (IKBKB (IKK beta)) [µM] | also measured
11 | O=C(/C=C/c1nc2cc(F)ccc2[nH]1)c1c(-c2ccccc2)c2cc(Cl)ccc2[nH]c1=O [compound 42, (E)-6-chloro-3-(3-(5-fluoro-1H-benzo[d]imidazol-2-yl)acryloyl)-4-phenylquinolin-2(1H)-one] | 5.01 | 3.43 | 6.49 | 6.03 | 1.9 | IC50 values against all the selected kinases (in words) [3]: low micromolar range; inhibition of AKT levels and PRAS40 phosphorylation [4]: effectively inhibited; inhibition of phosphorylation of IKK Ser176/180 and total IκB levels [5]: effectively inhibited; plasma stability [1]: favorable; microsomal stability [2]: favorable; tumor growth in xenograft [6]: Remarkable tumor growth/suppression; IκB expression in tumors [7]: higher IκB expression; apoptosis in tumors (TUNEL staining) [7]: higher levels of apoptosis
